In ChEMBL document CHEMBL1123982, “Syntheses and adrenergic activities of ring-fluorinated epinephrines” (J Med Chem, 1988):

What was measured:
[1] = target: T1, Adrenergic receptor alpha-2 (Homo sapiens, UniProt P08913+P18825+P18089); test: Binding affinity against alpha 2-Adrenergic receptor in guinea pig cerebral cortical membranes by displacement of [3H]clonidine; parameters: species or system Cavia porcellus; settings: target entry is the homologue from another species
T1 sequence (P08913 whole entry): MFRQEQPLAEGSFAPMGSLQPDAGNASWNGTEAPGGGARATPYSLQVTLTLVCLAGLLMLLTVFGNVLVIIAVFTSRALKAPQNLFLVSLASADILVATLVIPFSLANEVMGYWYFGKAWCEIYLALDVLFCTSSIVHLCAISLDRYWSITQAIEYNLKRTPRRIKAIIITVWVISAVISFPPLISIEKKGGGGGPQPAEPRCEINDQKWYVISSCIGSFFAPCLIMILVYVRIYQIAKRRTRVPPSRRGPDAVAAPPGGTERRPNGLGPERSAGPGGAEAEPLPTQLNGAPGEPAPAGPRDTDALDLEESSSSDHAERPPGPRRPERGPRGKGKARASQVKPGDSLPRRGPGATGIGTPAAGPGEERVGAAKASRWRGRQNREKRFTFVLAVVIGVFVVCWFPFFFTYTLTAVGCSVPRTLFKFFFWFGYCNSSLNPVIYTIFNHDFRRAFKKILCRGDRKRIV
T1 sequence (P18825 whole entry): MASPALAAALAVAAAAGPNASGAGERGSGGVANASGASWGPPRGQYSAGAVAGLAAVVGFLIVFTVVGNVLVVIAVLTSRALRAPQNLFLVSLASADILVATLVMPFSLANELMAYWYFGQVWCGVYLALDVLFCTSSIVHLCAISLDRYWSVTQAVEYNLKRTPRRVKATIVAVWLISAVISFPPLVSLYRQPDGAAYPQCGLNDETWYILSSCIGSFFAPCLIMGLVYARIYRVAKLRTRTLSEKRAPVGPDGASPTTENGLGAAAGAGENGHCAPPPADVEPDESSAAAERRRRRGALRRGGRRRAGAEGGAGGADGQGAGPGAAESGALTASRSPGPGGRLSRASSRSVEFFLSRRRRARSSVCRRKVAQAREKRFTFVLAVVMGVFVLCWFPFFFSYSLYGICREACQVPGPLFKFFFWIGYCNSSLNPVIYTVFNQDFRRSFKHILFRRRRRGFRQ
T1 sequence (P18089 whole entry): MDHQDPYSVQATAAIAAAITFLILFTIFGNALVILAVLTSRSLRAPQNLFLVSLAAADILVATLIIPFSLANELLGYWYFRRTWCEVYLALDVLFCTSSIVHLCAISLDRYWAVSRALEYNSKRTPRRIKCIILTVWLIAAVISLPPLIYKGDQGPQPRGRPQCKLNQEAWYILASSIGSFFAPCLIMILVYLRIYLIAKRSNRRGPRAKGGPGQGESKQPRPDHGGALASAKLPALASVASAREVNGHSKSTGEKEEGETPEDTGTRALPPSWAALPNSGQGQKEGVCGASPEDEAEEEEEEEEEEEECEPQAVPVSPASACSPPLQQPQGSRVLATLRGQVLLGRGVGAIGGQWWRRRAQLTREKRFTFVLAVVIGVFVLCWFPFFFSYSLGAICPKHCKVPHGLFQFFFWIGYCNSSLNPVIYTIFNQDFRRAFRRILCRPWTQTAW
Outline: (§1)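 Nonspecific binding defined with 10 μM clonidine. Points in triplicate, reported as percent of control; experiment repeated three times.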

[2] = target: T1, Adrenergic receptor alpha-2; test: Agonistic potency at alpha 2-Adrenergic receptor for inhibition of 10 uM forskolin-elicited stimulation of adenylate cyclase in human platelet membranes; format: functional, cell membranes
Outline: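 Human platelet membranes (10–15 μg protein/tube) added to medium preincubated 5 min at 37 °C: 0.1 mM [α-32P]ATP, 0.1 mM cAMP, adenosine deaminase, 0.1 mM rolipram, 0.2 mM EGTA, creatine phosphate/kinase, BSA, 1 μM GTP, 10 μM forskolin, 1 mM MgCl2, 50 mM Tris-HCl pH 7.4. Stopped with zinc acetate/Na2CO3. Product is cAMP (pmol/min/mg), triplicate points. Adjusted EC50 is taken from dose-response curves.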

[3] = target: Beta-1 adrenergic receptor (Cavia porcellus, UniProt B0FL73); test: Agonistic potency at beta-1 adrenergic receptor for the percent maximal increase in contraction rate of isolated guinea pig atria; format: functional
Outline: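 Isolated guinea pig atria, giving percent of maximal rate increase for four individual preparations.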

[4] = target: Beta-1 adrenergic receptor (Rattus norvegicus) (UniProt P18090); test: Binding affinity against beta-1 adrenergic receptor in rat cerebral cortical membranes by displacement of Dihydro-[3H]-alprenolol
Adrenergic receptor beta = Adrenergic receptor beta (Rattus norvegicus, UniProt P18090+P10608+P26255); test: Agonistic potency at beta adrenergic receptor for the stimulation of accumulation of cyclic AMP in cultured C6 glioma cells; format: functional, cell-based
Outline: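 C6 glioma cells subcultured the day before and washed in HEPES-buffered saline (pH 7.4). Preincubated 10 min with 30 μM rolipram, then agonist for 10 min. Stopped with 0.1 M HCl. cAMP measured by commercial kit. Adjusted EC50 is taken from dose-response curves.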

[5] = target: T1, Adrenergic receptor alpha-2; test: Binding affinity against alpha-2 adrenergic receptor in guinea pig cerebral cortical membranes by displacement of [3H]clonidine; parameters: species or system Cavia porcellus; settings: target entry is the homologue from another species; outline: as §1

Sequence of Beta-1 adrenergic receptor (B0FL73 whole entry): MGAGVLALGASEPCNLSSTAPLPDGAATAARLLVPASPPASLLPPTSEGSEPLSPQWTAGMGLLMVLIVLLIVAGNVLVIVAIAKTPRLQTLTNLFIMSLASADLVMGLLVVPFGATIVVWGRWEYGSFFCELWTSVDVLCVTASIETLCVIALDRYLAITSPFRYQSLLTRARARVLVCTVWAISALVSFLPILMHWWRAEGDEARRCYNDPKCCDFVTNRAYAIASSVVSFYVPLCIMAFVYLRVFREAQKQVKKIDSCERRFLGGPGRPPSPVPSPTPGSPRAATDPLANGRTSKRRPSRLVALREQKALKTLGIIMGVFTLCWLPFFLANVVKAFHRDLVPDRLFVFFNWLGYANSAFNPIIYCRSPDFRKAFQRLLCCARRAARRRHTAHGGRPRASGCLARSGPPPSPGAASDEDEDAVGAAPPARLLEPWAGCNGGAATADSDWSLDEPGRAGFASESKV
Sequence of Beta-1 adrenergic receptor (Rattus norvegicus) (P18090 whole entry, looked up): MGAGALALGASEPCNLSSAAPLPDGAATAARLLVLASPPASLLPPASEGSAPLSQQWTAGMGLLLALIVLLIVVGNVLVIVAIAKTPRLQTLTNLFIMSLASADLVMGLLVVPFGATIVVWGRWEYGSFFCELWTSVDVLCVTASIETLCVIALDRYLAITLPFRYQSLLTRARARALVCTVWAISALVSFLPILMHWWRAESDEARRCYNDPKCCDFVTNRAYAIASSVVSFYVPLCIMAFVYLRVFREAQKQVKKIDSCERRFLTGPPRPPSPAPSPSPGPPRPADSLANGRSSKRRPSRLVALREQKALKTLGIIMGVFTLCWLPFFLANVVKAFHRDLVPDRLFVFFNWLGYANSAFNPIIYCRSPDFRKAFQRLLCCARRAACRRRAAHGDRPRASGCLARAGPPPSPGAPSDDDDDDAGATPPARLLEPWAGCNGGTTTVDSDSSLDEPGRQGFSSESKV

Row | Structure (SMILES) | Ki [1] [nM] | EC50 [2] [nM] | EC50 [3] [nM] | Ki [4] [nM] | EC50 (Adrenergic receptor beta) [nM] | Ki [5] [nM]
1 | NCC(O)c1ccc(O)c(O)c1F (stereo not given) | 700 |  |  |  |  | 
2 | CNCC(O)c1cc(O)c(O)cc1F (stereo not given) | 9 | 100 | > 1500 | 63000 | > 1500 | 
3 | CNCC(O)c1ccc(O)c(O)c1F (stereo not given) |  | > 5000 |  |  |  | 66
4 | CNC[C@H](O)c1ccc(O)c(O)c1 [EPINEPHRINE] |  |  | 260 | 3000 |  | 
